For series [1], the system named is Hepatitis C virus. In words: Antiviral activity against Hepatitis C virus assessed as blockage of HCV pseudo paricle entry to human Hep3B cells at 1 uM after 72 hrs. It is filed as functional, Hepacivirus hominis, Hep 3B2.
In series [2] the test system is Vesicular stomatitis virus. Nature of the series: Antiviral activity against Vesicular stomatitis virus assessed as blockage of VSV pseudo paricle entry to human Hep3B cells at 5 uM after 72 hrs. Type of series: functional, Hep 3B2.
For series [3], the system named is Vesicular stomatitis virus. In words: Antiviral activity against Vesicular stomatitis virus assessed as blockage of VSV pseudo paricle entry to human Hep3B cells at 1 uM after 72 hrs. It is filed as functional, Hep 3B2.
Series [4] deals with Hepatitis C virus. In words: Antiviral activity against Hepatitis C virus assessed as blockage of HCV pseudo paricle entry to human Hep3B cells at 5 uM after 72 hrs. It is filed as functional, Hepacivirus hominis, Hep 3B2.
Series [5] can be described thus: Hemolytic activity in rabbit RBC assessed as hemolysis after 60 mins by microtitre plate reader analysis. It is filed as ADME, cell-based, Oryctolagus cuniculus. The following applies: erythrocyte, 1 h. In a few lines: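 Rabbit erythrocytes at 2% (5 × 10⁸ RBC/mL) in PBS, pH 7.4, exposed to serially diluted compounds for 60 min at 37 °C. Hemolysis was read as absorbance at 541 nm, and percentage hemolysis was calculated by the routine method.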

Consider `CC1(C)C[C@H]2C3=CC[C@@H]4[C@@]5(C)CC[C@H](O)C(C)(C)[C@@H]5CC[C@@]4(C)[C@]3(C)C[C@@H](O)[C@@]2(C(=O)O)C[C@@H]1O`, for which the Activity in the series with Hepatitis C virus [1] was -5.7%; in series [2], 33.2%; in series [3], 20.7%; with Hepatitis C virus [4], 18.4%.
In the case of `CC1(C)CC[C@]2(C(=O)O)[C@H](O)C[C@]3(C)C(=CC[C@@H]4[C@@]5(C)[C@H](O)C[C@H](O)C(C)(C)[C@@H]5CC[C@]43C)[C@@H]2C1`, the Activity with Hepatitis C virus [1] is given as 14.3%; in series [2], 11.8%; in series [3], 7.9%; in series [5], “Non-toxic”; with Hepatitis C virus [4], 35.2%.
Regarding `CC1(C)C(=O)CC[C@]2(C)[C@H]3CC=C4[C@@H]5C[C@](C)(CO)CC[C@]5(C(=O)O)[C@H](O)C[C@@]4(C)[C@]3(C)CC[C@@H]12`, the Activity in the series on Hepatitis C virus [1] is listed as 3.1%; in series [2], 10.7%; in series [3] it was -20%; in the series on Hepatitis C virus [4], -3.3%.
As for `CC1(C)CC[C@]2(C(=O)O)[C@H](O)C[C@]3(C)C(=CC[C@@H]4[C@@]5(C)CC[C@H](O)C(C)(C)[C@@H]5CC[C@]43C)[C@H]2C1` [ECHINOCYSTIC ACID], the Activity in the series on Hepatitis C virus [1] is on record as 21.3%; in series [2], -0.1%; in series [3], -0.1%; with Hepatitis C virus [4], 75.5%.
With `CC1(C)CC[C@@]2(C(=O)O)C(=C3C=C[C@@H]4[C@@]5(C)CC[C@H](O)C(C)(C)[C@@H]5C[C@H](O)[C@@]4(C)[C@]3(C)C[C@H]2O)C1`, the Activity in the series on Hepatitis C virus [1] is reported as 22.2%; in series [2], -4.4%; in series [3], -13.7%; in the series with Hepatitis C virus [4] it was 31.9%.
Take `CC1(C)CC[C@@]2(C(=O)O)C(=C3C=C[C@@H]4[C@@]5(C)[C@H](O)C[C@H](O)C(C)(C)[C@@H]5CC[C@@]4(C)[C@]3(C)C[C@H]2O)C1`: the Activity in the series on Hepatitis C virus [1] was 2.3%; in series [2] it was 5.9%; in series [3] it was -15.8%; in the series on Hepatitis C virus [4], 26.3%.
Turning to `CC1(C)CC[C@]2(C(=O)O)[C@H](O)C[C@]3(C)C(=CC[C@@H]4[C@@]5(C)CCC(=O)C(C)(C)[C@@H]5CC[C@]43C)[C@@H]2C1`, the Activity with Hepatitis C virus [1] is 7.5%; in series [2] it was 13.6%; in series [3], -2.5%; in series [5], “Non-toxic”; in the series on Hepatitis C virus [4] it was 41.6%.
In the same order, the values of `CC1(C)[C@@H](O)CC[C@]2(C)[C@H]3CC=C4[C@@H]5C[C@](C)(CO)CC[C@]5(C(=O)O)[C@H](O)C[C@@]4(C)[C@]3(C)CC[C@@H]12` are 16.5%, 3.6%, -2.5%, “Non-toxic” and 36.5%.
For `CC1(C)CC[C@]2(C(=O)O)[C@H](O)C[C@]3(C)C(=CC[C@@H]4[C@@]5(C)CC[C@H](O)C(C)(C)[C@@H]5C[C@H](O)[C@]43C)[C@@H]2C1` the same measures were 30.4%, 5.6%, 1.6%, “Non-toxic” and 53.5%.
Consider `CC1(C)C[C@H]2C3=CC[C@@H]4[C@@]5(C)CC[C@H](O)C(C)(C)[C@@H]5[C@H](O)C[C@@]4(C)[C@]3(C)C[C@@H](O)[C@@]23C[C@@H]1OC3=O`, for which the Activity in the series on Hepatitis C virus [1] is -1%; in series [2], -24%; in series [3], -8.3%; in series [5] it was “Non-toxic”; with Hepatitis C virus [4], 4.7%.
For `CC1(C)C[C@H]2C3=CC[C@@H]4[C@@]5(C)CC[C@H](O)C(C)(C)[C@@H]5CC[C@@]4(C)[C@]3(C)C[C@@H](O)[C@@]23C[C@@H]1OC3=O` the same measures were 13.9%, -12.1%, -17.3%, “Non-toxic” and 31.9%.
For the molecule `CC1(C)C[C@H]2C3=CC[C@@H]4[C@@]5(C)[C@H](O)C[C@H](O)C(C)(C)[C@@H]5CC[C@@]4(C)[C@]3(C)C[C@@H](O)[C@@]23C[C@@H]1OC3=O`, the Activity in the series with Hepatitis C virus [1] was 28.9%; in series [2] it was 19.2%; in series [3] it was 1.8%; in series [5], “Non-toxic”; in the series with Hepatitis C virus [4] it was 72.6%.
For `CC1(C)CC2=C3C=C[C@@H]4[C@@]5(C)CC[C@H](O)C(C)(C)[C@@H]5CC[C@@]4(C)[C@]3(C)C[C@@H](O)[C@@]23C[C@@H]1OC3=O` the same measures were 11.6%, -10.3%, -16.2%, “Non-toxic” and 31.7%.

(Values after ChEMBL document CHEMBL2390833, “Elucidation of the pharmacophore of echinocystic acid, a new lead for blocking HCV entry” (Eur J Med Chem, 2013).)
